Results from different studies.
Lines come from different studies, so protocols differ.
Organism: Pseudomonas aeruginosa
Effect on: microbial growth

| Structure (SMILES) | assay | test system | conditions | MIC |
| --- | --- | --- | --- | --- |
| CC(=O)NCN1N=C(C)C(=NNn2c(-c3ccccc3)nc3ccccc3c2=O)C1=O | broth dilution |  | 24 h | 59.9 µM |
| Cc1ccc(C)n1-c1ccc(-c2nnc(-c3cccc([N+](=O)[O-])c3)[nH]2)cc1 | broth dilution | ATCC10145 | 18 h | 250 µg/mL |
| CCn1cc(C(=O)O)c(=O)c2cc(F)c(N3CCNCC3)cc21 | broth dilution | ATCC9027 |  | 2 µM |
| O=[N+]([O-])c1ccc(-c2nc3cc(Cl)ccc3[nH]2)o1 | broth dilution | ATCC27853 |  | > 64 µg/mL |
| CCCCCCC/C=C/C(=O)N1CC(=O)/C(=C(\C)O)C1=O |  | PA01 |  | 200 µg/mL |
| Cc1ccc(C)n1-c1ccc(-c2nnc(-c3ccccc3Cl)[nH]2)cc1 | broth dilution | ATCC10145 | 18 h | 250 µg/mL |
| COc1c(C)c(OC)c(C(=O)/C=C/c2ccccc2)c(OC)c1C | broth dilution | ATCC27853 |  | 5000 µg/mL |
| Clc1ccc(Cn2c(-c3ccc(Cl)cc3)nc3ccccc32)cc1 | broth dilution | ATCC27853 |  | 256 µg/mL |
| CC1(C)SC2C(NC(=O)C(NC(=O)C3=C(O)C(c4ccccc4)NC3=O)c3ccccc3)C(=O)N2C1C(=O)O (stereo not shown) |  |  |  | 50 µg/mL |
| CO[C@@H](C(N)=O)[C@H](NC(=O)c1ccc(NC(=O)c2ccc(C#N)cc2)cc1)C(=O)Nc1ccc(C(=O)Nc2ccc(C(=O)Nc3ccc(C(=O)O)cc3)c(O)c2OC(C)C)cc1 |  | PA14 |  | 0.5 µg/mL |
| NC1CCCCc2c1[nH]c1ccc(Cl)c(Cl)c21 (stereo not shown) | broth dilution | PAO1 | 18 h | 256 µg/mL |
| CNC(=O)c1cc(Oc2ccc(NC(=O)Nc3ccc(Cl)c(C(F)(F)F)c3)cc2)ccn1 |  | DSM19882 |  | > 100 µM |
| CC(C)Oc1c(NC(=O)c2ccc(NC(=O)[C@H](CC(N)=O)NC(=O)c3ccc(NC(=O)c4ccc([N+](=O)[O-])c(OC(C)C)c4O)cc3)cc2)ccc(C(=O)Nc2ccc(C(=O)O)cc2)c1O |  | PA14 |  | > 64 µg/mL |
| CC1COc2c(N3CCN(C)CC3)c(F)cc3c(=O)c(C(=O)O)cn1c23 (stereo not shown) | broth dilution | PAO1 |  | 1 µg/mL |
| C[C@@H](O)[C@H]1C(=O)N2C(C(=O)O)=C(S[C@@H]3CN[C@H](C(=O)N(C)C)C3)[C@H](C)[C@H]12 | broth dilution | ATCC27853 |  | 0.25 µg/mL |
| CCN1CCN(C(=O)N[C@@H](C(=O)N[C@@H]2C(=O)N3[C@@H]2SC(C)(C)[C@@H]3C(=O)O)c2ccccc2)C(=O)C1=O |  |  |  | 12.5 µg/mL |
| CC(C)Oc1c(NC(=O)c2ccc(NC(=O)[C@H](CC(N)=O)NC(=O)c3ccc(NC(=O)c4ccc([N+](=O)[O-])c5cccnc45)cc3)cc2)ccc(C(=O)Nc2ccc(C(=O)O)cc2)c1O |  | PA14 |  | > 64 µg/mL |
| Cc1cc(C)n(C(=O)c2ccc(-n3c(C)ccc3C)cc2)n1 | broth dilution | ATCC10145 | 18 h | 250 µg/mL |
| CN(C)[C@@H]1C(O)=C(C(N)=O)C(=O)[C@@]2(O)C(O)=C3C(=O)c4c(cc5ccc(CN6CC(F)(F)C6)cc5c4O)C[C@H]3C[C@@H]12 | broth dilution | ATCC27853 |  | 32 µg/mL |
| CC(C)Oc1c(NC(=O)c2ccc(NC(=O)[C@H](CC(N)=O)NC(=O)c3ccc(NC(=O)c4ccc([N+](=O)[O-])cc4)cc3)cc2)ccc(C(=O)Nc2ccc(C(=O)O)c(F)c2)c1O |  | PA14 |  | > 64 µg/mL |
| CCCCCCC#Cc1cncc(-c2nnc(SCc3ccc([N+](=O)[O-])o3)n2C)c1 |  |  |  | ≥ 20 µg/mL |
| CC(C)Oc1c(NC(=O)c2ccc(NC(=O)[C@H](CC(N)=O)NC(=O)c3ccc(NC(=O)c4ccc(C#N)c(F)c4)cc3)cc2)ccc(C(=O)Nc2ccc(C(=O)O)cc2)c1O |  | PA14 |  | 8 µg/mL |
| O=C(O)c1cn(C2CC2)c2cc(N3CCNCC3)c(F)cc2c1=O |  |  |  | 1.6 µg/mL |
| CCCCCCC/C=C/C(=O)N1C(=O)/C(=C(/C)O)C(=O)C1CCC(=O)O (stereo not shown) |  | PA01 |  | > 200 µg/mL |
| CCCNc1nc(N(C)C)c2c(c1O)C(=O)C1=C(O)[C@]3(O)C(=O)C(C(N)=O)=C(O)[C@@H](N(C)C)[C@@H]3C[C@@H]1C2.Cl.Cl | broth dilution | ATCC27853 |  | > 32 µg/mL |

| Structure (SMILES) | assay | test system | conditions | MIC |
| --- | --- | --- | --- | --- |
| CCCCCCCCCC(=O)Oc1c(C)c(O)c(C(=O)/C=C/c2ccccc2)c(OC)c1C | broth dilution | ATCC27853 |  | 5000 µg/mL |
| CN[C@H](CC(C)C)C(=O)N[C@H]1C(=O)N[C@@H](CC(N)=O)C(=O)N[C@H]2C(=O)N[C@H]3C(=O)N[C@H](C(=O)N[C@H](C(=O)O)c4cc(O)cc(O)c4-c4cc3ccc4O)[C@H](O)c3ccc(c(Cl)c3)Oc3cc2cc(c3O[C@@H]2O[C@H](CO)[C@@H](O)[C@H](O)[C@H]2O[C@H]2C[C@](C)(N)[C@H](O)[C@H](C)O2)Oc2ccc(cc2Cl)[C@H]1O | broth dilution | ATCC27853 | 18 h | > 32 µg/mL |
| CNc1nc(Cl)c2c(c1O)C(=O)C1=C(O)[C@]3(O)C(=O)C(C(N)=O)=C(O)[C@@H](N(C)C)[C@@H]3C[C@@H]1C2.Cl.Cl.Cl | broth dilution | ATCC27853 |  | 8 µg/mL |
| c1ccc(NCc2ccc(Oc3ccccn3)cc2)cc1 |  |  |  | > 25 µg/mL |
| COc1c(C)c(OC(C)=O)c(C)c(OC(C)=O)c1C(=O)/C=C/c1ccccc1 | broth dilution | ATCC27853 |  | 5000 µg/mL |
| CC(C)Oc1c(NC(=O)c2ccc(NC(=O)[C@H](CC(N)=O)NC(=O)c3ccc(NC(=O)c4ccc5c(c4)COC5=O)cc3)cc2)ccc(C(=O)Nc2ccc(C(=O)O)cc2)c1O |  | PA14 |  | > 64 µg/mL |
| O=C(Nc1ccc([N+](=O)[O-])cc1F)c1ccccc1O | broth dilution | ATCC27853 |  | > 64 µg/mL |
| CCCCCCC#Cc1cncc(-c2nnc(SCc3ccc([N+](=O)[O-])o3)n2C2CC2)c1 |  |  |  | ≥ 20 µg/mL |
| CCCCCCC/C=C/C(=O)N1C(=O)/C(=C(/C)O)C(=O)C1CO (stereo not shown) |  | PA01 |  | > 200 µg/mL |
| CN(C)c1ccc(-c2ccc3cc4c(c(O)c3c2)C(=O)C2=C(O)[C@]3(O)C(=O)C(C(N)=O)=C(O)[C@@H](N(C)C)[C@@H]3C[C@@H]2C4)cc1 | broth dilution | ATCC27853 |  | 32 µg/mL |
| CN(C)[C@@H]1C(O)=C(C(N)=O)C(=O)[C@@]2(O)C(O)=C3C(=O)c4c(O)cncc4C[C@H]3C[C@@H]12.Cl.Cl | broth dilution | ATCC27853 |  | 8 µg/mL |
| CC1(C)S[C@@H]2[C@H](NC(=O)C(C(=O)O)c3ccccc3)C(=O)N2[C@H]1C(=O)O (stereo partly shown) | broth dilution | CMCC10104 |  | > 200 µM |
| COc1ccc(-c2nc3ccccc3n2Cc2ccccc2)cc1OC | broth dilution | ATCC27853 |  | 256 µg/mL |
| CN(C)[C@@H]1C(O)=C(C(N)=O)C(=O)[C@@]2(O)C(O)=C3C(=O)c4c(cc5ccc(CN(C)S(C)(=O)=O)cc5c4O)C[C@H]3C[C@@H]12 | broth dilution | ATCC27853 |  | 32 µg/mL |
| CCN1CCN(C(=O)N[C@@H](C(=O)N[C@@H]2C(=O)N3C(C(=O)O)=C(CSc4nnnn4C)CS[C@H]23)c2ccc(O)cc2)C(=O)C1=O | broth dilution | PAO1 |  | 4 µg/mL |
| O=C(Cc1cc(O)c(O)c(O)c1)NCCCCCCCC[P+](c1ccccc1)(c1ccccc1)c1ccccc1.[Br-] | broth dilution | ATCC27853 | 18 h | > 32 µg/mL |
| Cc1ncc(O)c2c1C[C@H]1C[C@H]3[C@H](N(C)C)C(O)=C(C(N)=O)C(=O)[C@@]3(O)C(O)=C1C2=O.Cl.Cl | broth dilution | ATCC27853 |  | 16 µg/mL |
| CC(C)Oc1c(NC(=O)c2ccc(NC(=O)[C@H](CC(N)=O)NC(=O)c3ccc(NC(=O)c4cc(=O)c(O)c[nH]4)cc3)cc2)ccc(C(=O)Nc2ccc(C(=O)O)cc2)c1O |  | PA14 |  | > 64 µg/mL |
| CN(C)CC(C)(C)CNc1nc(F)c2c(c1O)C(=O)C1=C(O)[C@]3(O)C(=O)C(C(N)=O)=C(O)[C@@H](N(C)C)[C@@H]3C[C@@H]1C2.Cl | broth dilution | ATCC27853 |  | 32 µg/mL |
| CC(C)Oc1c(NC(=O)c2ccc(NC(=O)[C@H](CC(N)=O)NC(=O)c3ccc(NC(=O)c4cccc(N)c4)cc3)cc2)ccc(C(=O)Nc2ccc(C(=O)O)cc2)c1O |  | PA14 |  | > 64 µg/mL |
| CC1=NN(CNc2ccccc2[N+](=O)[O-])C(=O)C1=NNn1c(-c2ccccc2)nc2ccccc2c1=O | broth dilution |  | 24 h | 50.4 µM |
| Cc1cccc(NCc2ccc(Oc3ccccn3)cc2)c1 |  |  |  | > 25 µg/mL |
| O=C1NN=C(N=Cc2ccc(O)c(O)c2)C1=NNn1c(-c2ccccc2)nc2ccccc2c1=O | broth dilution |  | 24 h | 53.5 µM |
| C[C@H]1COc2c(N3CCN(C)CC3)c(F)cc3c(=O)c(C(=O)O)cn1c23 | agar dilution | PAO1 |  | 4 µg/mL |
